Reference: ChEMBL document CHEMBL1148314, “4-(omega-(alkyloxy)alkyl)-1H-imidazole derivatives as histamine H(3) receptor antagonists/agonists” (J Med Chem, 2004)

Key:
[1] = biological target: Histamine H3 receptor (Cavia porcellus, UniProt Q9JI35); test: Functional Histamine H3 receptor antagonistic activity in vitro assay on guinea pig ileum; assay type: tissue-based; conditions: read-out: pA2 (converted)
Method in brief: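 Guinea-pig ileal longitudinal muscle–myenteric plexus strips at about 7.5 mN in Krebs–Henseleit, 37 °C, 95% O2/5% CO2, mepyramine 1 μM present. Field stimulated at 15 V, 0.5 ms, 0.1 Hz. Cumulative (R)-α-methylhistamine curves (1–1000 nM) recorded before and after antagonist; rightward shift corrected by the shift in daily controls.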

[2] = biological target: Histamine H2 receptor (Cavia porcellus, UniProt P47747); test: Functional H2 receptor antagonistic activity in vitro assay on the isolated spontaneously beating guinea-pig right atrium; assay type: tissue-based, Cardiac atrium; conditions: read-out: pA2 (converted)
Method in brief: (§1)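 Isolated guinea-pig tissues, spontaneously beating right atrium for H2 and ileum for H1, tested by standard methods. At least triplicate; values are means.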

[3] = biological target: Histamine H1 receptor (Cavia porcellus, UniProt P31389); test: Functional Histamine H1 receptor antagonistic activity in vitro assay on guinea pig ileum; assay type: tissue-based; conditions: read-out: pA2 (converted); method in brief: as §1
[4] = biological target: T1, Histamine H3 receptor (Rattus norvegicus, UniProt Q9QYN8); test: Functional Histamine H3 receptor antagonistic activity in vitro assay on synaptosomes of rat cerebral cortex; assay type: subcellular, Brain
Method in brief: (§2)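 Rat cerebral cortex synaptosomes preloaded 30 min at 37 °C with L-[3H]histidine 0.4 μM in modified Krebs–Ringer, washed, then depolarized 2 min with 2 or 30 mM K+. Drugs and 1 μM histamine added 5 min before the stimulus. [3H]histamine measured by scintillation after purification; Ki by Cheng–Prusoff, mean ± SEM of at least three experiments.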

[5] = biological target: T1, Histamine H3 receptor; test: In vitro […] against rat histamine H3 receptor; method in brief: as §2
[6] = test system: Mus musculus; test: Potency after oral administration in vivo in mice; assay type: functional
[7] = biological target: T2, Histamine H3 receptor (Homo sapiens, UniProt Q9Y5N1); test: (§3) Effect on specific [35S]GTP-gamma-S, Binding to HEK293 cell membranes expressing the human Histamine H3 receptor; assay type: functional
Method in brief: (§4)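 HEK293 cells stably transfected with human H3 receptor (selected with 2 mg/mL G418, maintained in 1 mg/mL). Membranes prepared in Tris/HCl 50 mM pH 7.5; 10–20 μg protein incubated 60 min at 20 °C with 0.1 nM [35S]GTPγS ± drug in Tris 50 mM, NaCl 100 mM, MgCl2 10 mM, GDP 10 μM.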

[8] = biological target: T2, Histamine H3 receptor; test: as §3; assay type: functional; method in brief: as §4; remark: listed apart in the source

T2 sequence (Q9Y5N1 whole entry): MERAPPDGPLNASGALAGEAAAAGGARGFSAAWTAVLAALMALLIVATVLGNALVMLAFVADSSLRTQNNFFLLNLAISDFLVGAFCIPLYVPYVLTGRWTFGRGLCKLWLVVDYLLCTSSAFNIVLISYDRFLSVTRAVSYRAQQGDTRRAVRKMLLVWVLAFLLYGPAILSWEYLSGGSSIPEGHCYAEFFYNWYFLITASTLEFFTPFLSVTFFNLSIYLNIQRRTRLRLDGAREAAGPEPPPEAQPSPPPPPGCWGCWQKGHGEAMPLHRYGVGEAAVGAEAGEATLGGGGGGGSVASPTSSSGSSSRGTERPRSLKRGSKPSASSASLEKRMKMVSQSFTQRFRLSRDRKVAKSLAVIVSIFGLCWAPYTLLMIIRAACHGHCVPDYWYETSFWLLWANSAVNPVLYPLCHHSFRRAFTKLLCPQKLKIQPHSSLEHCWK
Chain of Histamine H1 receptor (P31389 whole entry): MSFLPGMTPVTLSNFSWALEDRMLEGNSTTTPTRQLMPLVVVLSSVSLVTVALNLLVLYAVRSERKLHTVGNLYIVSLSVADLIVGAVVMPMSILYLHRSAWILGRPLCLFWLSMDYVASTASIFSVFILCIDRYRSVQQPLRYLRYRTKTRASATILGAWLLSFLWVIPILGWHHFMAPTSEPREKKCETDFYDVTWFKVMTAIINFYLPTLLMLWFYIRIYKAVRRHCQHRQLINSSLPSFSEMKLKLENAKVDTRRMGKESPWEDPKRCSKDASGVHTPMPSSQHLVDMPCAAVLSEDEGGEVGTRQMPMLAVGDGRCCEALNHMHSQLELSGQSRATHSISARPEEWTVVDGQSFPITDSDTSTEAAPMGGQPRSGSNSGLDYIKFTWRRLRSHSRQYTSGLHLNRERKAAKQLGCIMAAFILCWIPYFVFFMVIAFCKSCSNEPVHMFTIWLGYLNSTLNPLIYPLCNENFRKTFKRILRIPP
T1 sequence (Q9QYN8 whole entry): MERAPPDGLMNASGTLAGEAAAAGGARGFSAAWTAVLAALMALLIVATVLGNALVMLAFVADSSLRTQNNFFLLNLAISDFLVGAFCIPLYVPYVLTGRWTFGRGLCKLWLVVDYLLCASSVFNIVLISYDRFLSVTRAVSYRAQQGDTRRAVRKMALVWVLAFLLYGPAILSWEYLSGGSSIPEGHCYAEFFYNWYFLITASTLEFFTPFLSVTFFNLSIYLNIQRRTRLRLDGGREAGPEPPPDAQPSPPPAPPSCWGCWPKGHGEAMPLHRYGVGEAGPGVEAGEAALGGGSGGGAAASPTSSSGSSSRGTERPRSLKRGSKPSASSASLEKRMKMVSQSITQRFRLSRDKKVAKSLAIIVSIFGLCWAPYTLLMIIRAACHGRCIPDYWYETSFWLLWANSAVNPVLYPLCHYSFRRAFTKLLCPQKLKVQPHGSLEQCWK
Chain of Histamine H3 receptor (Cavia porcellus, UniProt Q9JI35) (Q9JI35 whole entry): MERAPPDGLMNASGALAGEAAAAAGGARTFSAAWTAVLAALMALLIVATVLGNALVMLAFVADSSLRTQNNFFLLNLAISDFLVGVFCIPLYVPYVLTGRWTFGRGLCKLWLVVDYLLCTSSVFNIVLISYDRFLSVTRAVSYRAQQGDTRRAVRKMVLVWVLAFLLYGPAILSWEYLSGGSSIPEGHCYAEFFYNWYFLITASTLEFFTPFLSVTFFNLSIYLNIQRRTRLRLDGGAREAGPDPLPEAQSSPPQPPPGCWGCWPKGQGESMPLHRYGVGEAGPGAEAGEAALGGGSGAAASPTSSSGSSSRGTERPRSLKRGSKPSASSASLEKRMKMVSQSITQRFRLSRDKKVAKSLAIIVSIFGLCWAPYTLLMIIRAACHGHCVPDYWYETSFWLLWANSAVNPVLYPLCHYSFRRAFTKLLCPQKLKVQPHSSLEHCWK
Chain of Histamine H2 receptor (P47747 whole entry): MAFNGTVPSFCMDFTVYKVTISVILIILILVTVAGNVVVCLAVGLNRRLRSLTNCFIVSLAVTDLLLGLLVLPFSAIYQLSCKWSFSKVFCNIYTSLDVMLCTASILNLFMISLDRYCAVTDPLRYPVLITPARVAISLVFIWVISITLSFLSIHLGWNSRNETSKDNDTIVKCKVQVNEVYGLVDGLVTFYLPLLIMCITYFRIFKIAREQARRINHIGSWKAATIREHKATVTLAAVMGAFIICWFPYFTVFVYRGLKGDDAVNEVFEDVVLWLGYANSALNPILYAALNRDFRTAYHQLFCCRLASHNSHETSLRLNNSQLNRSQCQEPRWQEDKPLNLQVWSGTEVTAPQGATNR

CCCCCCCOCCCc1c[nH]cn1
Kb [1]: 15.8 nM | Kb [2]: 2000 nM | Kb [3]: > 100000 nM | Ki [4]: 15.8 nM

CC(C)(C)OCCCc1c[nH]cn1.O=C(O)/C=C\C(=O)O
Kb [2]: > 31600 nM | Kb [3]: > 100000 nM | Ki [4]: 126 nM | Ki [5]: 120 nM | ED50 [6]: 1.3 mg/kg

CC(=O)CCOCCCc1c[nH]cn1
Ki [5]: 143 nM

O=C(CCCOCCCc1c[nH]cn1)c1ccc(F)cc1.O=C(O)C(=O)O
Ki [5]: 14 nM | ED50 [6]: 0.28 mg/kg

O=C(c1ccc(OCCCc2c[nH]cn2)cc1)C1CC1 [CIPROXIFAN]
ED50 [6]: 0.14 mg/kg

CC(C)(C)OCCc1c[nH]cn1.O=C(O)C(=O)O
Ki [5]: > 500 nM | ED50 [6]: > 10 mg/kg

c1nc(CCCOCC2CC2)c[nH]1
Ki [5]: 167 nM

COCCOCCCc1c[nH]cn1
Ki [5]: ~400 nM

c1nc(COCC2CC3CCC2C3)c[nH]1 (stereo not given)
Ki [5]: ~500 nM

N#CCCOCCCc1c[nH]cn1.O=C(O)C(=O)O
Ki [5]: 674 nM | ED50 [6]: 3.2 mg/kg

CCCCCCOCCCc1c[nH]cn1.O=C(O)/C=C\C(=O)O
Kb [1]: 39.8 nM | Kb [2]: 10000 nM | Kb [3]: 7940 nM | EC50 [7]: 40 nM | Intrinsic activity [8]: 0.49 | Ki [4]: 12.6 nM | Ki [5]: 14 nM | ED50 [6]: > 30 mg/kg

O=C(COCCCc1c[nH]cn1)c1cccc([N+](=O)[O-])c1
Ki [5]: > 500 nM

O=C(O)/C=C\C(=O)O.c1nc(COCCC2CCCCC2)c[nH]1
Ki [5]: > 500 nM | ED50 [6]: > 10 mg/kg

O=C(COCCCc1c[nH]cn1)c1ccccc1.O=C(O)/C=C\C(=O)O
Ki [5]: > 500 nM | ED50 [6]: > 10 mg/kg

CCCCOCCCc1c[nH]cn1.O=C(O)/C=C\C(=O)O
EC50 [7]: 311 nM | Intrinsic activity [8]: 0.39 | Ki [5]: 56 nM | ED50 [6]: > 10 mg/kg

C#CCOCCCc1c[nH]cn1.O=C(O)C(=O)O
Kb [2]: > 31600 nM | Kb [3]: > 316000 nM | EC50 [7]: 135 nM | Intrinsic activity [8]: 0.73 | Ki [4]: 200 nM | Ki [5]: 190 nM | ED50 [6]: 0.57 mg/kg

c1ccc(CC(COCCCc2c[nH]cn2)c2ccccc2)cc1 (stereo not given)
Ki [5]: 184 nM

c1nc(CCCOCCC2CCCCC2)c[nH]1
Ki [4]: 10 nM | Ki [5]: 11 nM

O=C(O)/C=C\C(=O)O.c1nc(CCCOCCCC2CCCCC2)c[nH]1
Kb [2]: 50100 nM | Kb [3]: 7940 nM | Ki [4]: 20 nM | ED50 [6]: 1 mg/kg

CCOCCCc1c[nH]cn1.O=C(O)C(=O)O
Kb [2]: > 31600 nM | Kb [3]: > 100000 nM | ED50 [6]: 0.26 mg/kg

S=C(NC1CCCCC1)N1CCC(c2cnc[nH]2)CC1 [THIOPERAMIDE]
ED50 [6]: 1 mg/kg

c1nc(COCCCC2CCCCC2)c[nH]1
Ki [5]: ≥ 500 nM

c1ccc(C(OCCCc2cnc[nH]2)(c2ccccc2)c2ccccc2)cc1
Ki [5]: > 500 nM | ED50 [6]: > 10 mg/kg

C=CCCCOCCCc1c[nH]cn1.O=C(O)C(=O)O
Ki [5]: 27 nM | ED50 [6]: ≥ 10 mg/kg

C#CCCCOCCCc1c[nH]cn1
Kb [1]: 316 nM | Ki [4]: 39.8 nM | Ki [5]: 38 nM

CCCCCCCCOCCCc1c[nH]cn1.O=C(O)/C=C\C(=O)O
Kb [1]: 100 nM | Kb [2]: 2510 nM | Kb [3]: 15800 nM | ED50 [6]: > 10 mg/kg

C=CCOCCCc1c[nH]cn1.O=C(O)C(=O)O
Kb [2]: > 31600 nM | Kb [3]: > 316000 nM | EC50 [7]: 336 nM | Intrinsic activity [8]: 0.63 | Ki [4]: 200 nM | Ki [5]: 200 nM | ED50 [6]: 0.33 mg/kg

c1nc(COCC2CCCCC2)c[nH]1
Ki [4]: > 1000 nM | Ki [5]: > 500 nM

COCCCc1c[nH]cn1.O=C(O)C(=O)O
Kb [2]: > 31600 nM | Kb [3]: > 100000 nM | Ki [4]: 316 nM | Ki [5]: 290 nM | ED50 [6]: ~10 mg/kg

CCCOCCCc1c[nH]cn1.O=C(O)C(=O)O
Kb [2]: > 31600 nM | Kb [3]: > 31600 nM | Ki [4]: 251 nM | Ki [5]: 230 nM | ED50 [6]: 1.8 mg/kg

CCCCCOCCCc1c[nH]cn1.O=C(O)/C=C\C(=O)O
Kb [1]: 63.1 nM | Kb [2]: > 31600 nM | Kb [3]: 20000 nM | EC50 [7]: 97 nM | Intrinsic activity [8]: 0.47 | Ki [4]: 31.6 nM | Ki [5]: 33 nM | ED50 [6]: > 30 mg/kg

O=C(O)/C=C\C(=O)O.c1nc(CCCOCCCC2CCCC2)c[nH]1
Kb [1]: 15.8 nM | Kb [2]: 5010 nM | Kb [3]: 20000 nM | Ki [4]: 6.31 nM | Ki [5]: 7 nM | ED50 [6]: 0.28 mg/kg
